Bioassay records from PubChem.
The list is not random: actives were taken first. Their share in the collection is about 2.1%.
aDG glyco up = increases alpha dystroglycan glycosylation | Pro5-aDG cells, alpha-DG glycosylation AlphaScreen (IIH6); 0% Pro5, 100% B10-LARGE cell signal | activation, % at 10 µM | actives 0.22% (n = 360,000);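 active means activation of at least 8% versus controls, or a plate z-score of at least 8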;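 further: Pro5 are CHO cells carrying HIG-tagged alpha-DG that lacks glycosylation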
PfGluPho inh = PfG6PD (Plasmodium falciparum) enzyme inhibition | actives 0.78% (n = 350,000) | inhibition, % at 20 µM | PfGluPho enzyme, NADPH resazurin-diaphorase fluorescence | AID 504690;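 active means inhibition reaching at least a set limit at 20 µM in the primary screen, cut at about 59% in these data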;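 further: 0% = DMSO wells with substrate and 100% = DMSO wells lacking glucose-6-phosphate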
H9c2 protect = modulators protecting cardiomyocytes from myocardial damage | H9c2 cardiomyocytes, H2O2 injury protection, ATPLite, 2 h | protection from H2O2 cell death, % at 20 µM | actives 0.63% (n = 360,000);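 active means compounds giving at least 50% protection of heart cells from peroxide-induced death in the single-dose screen, raw or plate-pattern-corrected value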;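 further: 0% = DMSO wells with peroxide and 100% = DMSO wells without peroxide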
HKDC1 inh = blocks human hexokinase HKDC1 activity; recombinant HKDC1, G6PDH/diaphorase resazurin coupled fluorescence; Q2TB90; AID 493160; inhibition, % at 20 µM; actives 0.16% (n = 340,000);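 active means inhibition above about 35% when tested at 20 µM, limit read from the data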;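 further: plate controls were DMSO wells with enzyme for no effect and DMSO wells lacking enzyme for full effect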
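Incubation: 90 min at room temperature in dark / Material: recombinant HKDC1 (HK5) hexokinase enzyme, produced in-house / Quantity: enzyme 5 µg/mL final / Compound: one dose of 20 µM, 1% DMSO / Reagent: glucose and ATP substrates / Buffer or medium: Tris pH 8.0 buffer with MgCl2, Tween-20, BSA, BME / Technique: resorufin fluorescence at 613 nm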
UCH37 DUB inh = human UCH37 deubiquitinating enzyme inhibition; Q9Y5K5; purified proteasome/UCH37, Ub-AMC cleavage fluorescence; inhibition, % (test concentration not listed); actives 0.33% (n = 330,000); AID 588478;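 active means mean inhibition over replicate wells above about 20%, limit read from the data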;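 further: 0% = compound-free wells with enzyme and 100% = wells lacking proteasome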
Target sequence (Q9Y5K5 whole entry, looked up): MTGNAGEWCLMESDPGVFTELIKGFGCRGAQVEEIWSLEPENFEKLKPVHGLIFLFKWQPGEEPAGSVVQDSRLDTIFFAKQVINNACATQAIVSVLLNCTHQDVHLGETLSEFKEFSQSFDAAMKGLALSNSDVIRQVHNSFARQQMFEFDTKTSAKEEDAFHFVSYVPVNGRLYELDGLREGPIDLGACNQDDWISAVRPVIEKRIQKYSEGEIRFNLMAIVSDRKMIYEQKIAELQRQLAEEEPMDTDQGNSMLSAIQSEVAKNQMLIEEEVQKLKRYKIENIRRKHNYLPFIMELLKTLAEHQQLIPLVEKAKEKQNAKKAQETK
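assay system = human UCH37 enzyme supplied as purified proteasome complex | amount = proteasome at 0.15 nM in the dispensed enzyme solution | schedule = 30 min compound-proteasome preincubation then 25 min substrate reaction, room temperature | measured by = fluorescence, ex 355 nm, em 460 nm | benchmarks = no-proteasome wells (full inhibition) and compound-free wells (no inhibition)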
B2AR ag = activates human beta-2 adrenergic receptor causing internalization; P07550; Am2.2-beta2AR cells, FAP receptor internalization, flow cytometry; response, % (no concentration beside the values); actives 0.43% (n = 340,000); AID 504454;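 active means response above a set limit, near 3 SD of response in nonfluorescent compounds, cut at about 42% in these data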
* hit, by the source's call; x = no result given.

SMILES | aDG glyco up | PfGluPho inh | H9c2 protect | HKDC1 inh | UCH37 DUB inh | B2AR ag
Cc1cccc(C)c1NC(=O)c1ccc(-c2cc(F)ccc2F)o1 | 0 | x | 1 | x | x | x
Cc1cc(-c2nn3c(-c4ccccc4)nnc3s2)c2ccccc2n1 | 0 | 56 | 64* | -9 | 2 | -15
C[C@@H](OC(=O)N(C)Cc1ccccc1)[C@H]1O[C@]2(C)CCCC[C@H]1O2 | 0 | 15 | 2 | -7 | 30* | 1
CC(C)COc1ccc(-c2nn(-c3ccccc3)cc2/C=C2/SC(=S)N(CC(=O)O)C2=O)cc1 | 0 | -27 | -2 | 4 | 22* | -2
C/C(O)=C/c1nc2ccccc2oc1=O | x | x | x | x | 3 | x
Cn1c(/C=N/NC(=O)c2ccccc2)nc2ccccc21 | 0 | 25 | 65* | -4 | x | -17
NC(=NOC(=O)c1ccc([N+](=O)[O-])cc1)c1cccnc1 | x | x | x | x | 5 | x
CC(C)c1ccc(S(=O)(=O)N2CCN(CC(=O)c3ccc(O)c(O)c3)CC2)cc1 | 0 | x | 56* | x | x | -3
CCN(Cc1ccccc1)c1ccc(C=NNS(=O)(=O)c2cccc([N+](=O)[O-])c2)cc1 | x | x | x | x | 2 | x
COC(=O)c1[nH]c2c(c1C)C(=O)CC(c1cc(OC)ccc1OC)C2 (stereo not given) | 0 | 7 | 57* | -5 | 4 | -3
COCCn1nnnc1C(C(C)C)N(Cc1ccccc1)Cc1cc2cc(OC)ccc2[nH]c1=O (stereo not given) | 0 | 15 | 42 | -1 | -6 | -5
O=c1[nH]ccc2c(O)cccc12 | 0 | 5 | 90* | 1 | -4 | -6
COc1ccc(S[C@@H](CCN2CC[C@H](NC(=O)OCc3ccccc3)CCC2=O)c2ccccc2)cc1 | 1 | -8 | -3 | 6 | x | -5
COc1ccc(/C(O)=C2/C(=O)C(=O)N(CCCN(C)C)C2c2ccc(Cl)cc2)cc1OC (stereo not given) | 0 | 5 | 8 | 0 | 24* | -5
CCOc1cccc(/C=N/Nc2ccc(S(=O)(=O)N(CC)CC)cn2)c1O | 2 | -8 | 57* | 7 | x | 11
CCOc1cc(/C=C2\NC(=O)NC2=O)cc([N+](=O)[O-])c1O | 0 | 5 | 0 | 4 | 21* | 10
CC(=NNC(=O)c1ccccc1)c1cc2cc([N+](=O)[O-])ccc2oc1=O | x | x | x | x | 5 | x
CCOc1ccc(CNc2ccc(N3CCN(Cc4ccccc4)CC3)cc2)cc1 | 0 | -1 | -4 | 3 | 5 | 11
COc1ccc(C2/C=C\CN(S(=O)(=O)c3cccc4cccnc34)CC(=O)N2Cc2ccc(F)cc2)cc1 (stereo not given) | 0 | -6 | 50* | -2 | 2 | 3
CCN1C(=O)/C(=C/c2nc3ccccc3c(=O)[nH]2)c2ccccc21 | 0 | 1 | 78* | 8 | 4 | 16
Cc1nn(C(C)(C)C)c(C)c1C=NOC(=O)Nc1ccc(Cl)c(Cl)c1 | x | x | x | x | 5 | x
Cn1c(=O)c2c(nc(NN=Cc3ccncc3)n2Cc2ccccc2)n(C)c1=O | x | x | x | x | 9 | x
CC(C)(C)C1=CC(=O)C(=O)C(C(C)(C)C)=C1 | 0 | 111* | 6 | 14 | 1 | 110*
C=C1C(=O)C=C2CN(C(=O)c3ccccc3)[C@@](Cc3ccc(F)cc3)(C(=O)OC)[C@@H]12 | -1 | 72* | -13 | 18 | 0 | 79*
COc1ccc(Cl)cc1-c1nc(-c2ccc(NC(=O)c3cccs3)cc2)no1 | 0 | 4 | 56* | 14 | x | -4
SMILES | aDG glyco up | PfGluPho inh | H9c2 protect | HKDC1 inh | UCH37 DUB inh | B2AR ag
CCOC(=O)c1c(C)[nH]c(C(=O)OCC(=O)Nc2cc(Cl)ccc2OC)c1C | 1 | 10 | -9 | -9 | -1 | -4
CC(=O)OCc1nc2sc(C)c(C)c2c(=O)[nH]1 | 0 | 15 | 51* | 3 | 2 | 1
CC1(C)CC2C1CCC1(O)CC2(C)CCC1N(O)c1ccc(C(=O)NCCO)cn1 (stereo not given) | 0 | 34 | 51* | -2 | 4 | 0
CCOC(=O)Nc1ccc(OC)cc1S(=O)(=O)N1CCCCC1 | 0 | -5 | 3 | 1 | 29* | -7
CCON=C(C)c1c(O)c2ccccc2n(C)c1=O | x | x | x | x | 3 | x
CCCn1c(=NC(=O)c2ccncc2)c(C#N)cc2c(=O)n3cccc(C)c3nc21 | 0 | -1 | 8 | -2 | -20 | -6
Cc1ccc(OCC(=O)Nc2ccc(S(=O)(=O)N3CCOCC3)cc2)c(C)c1 | 0 | 7 | -5 | -1 | 0 | 2
O=C(c1ccccc1F)N1CCN(S(=O)(=O)c2ccc3c(c2)OCCO3)CC1 | 0 | -16 | -3 | -7 | 3 | 6
NC(=O)c1nsc(C(=O)N(Cc2ccco2)C(C(=O)NCc2ccc(F)cc2)c2ccc(O)cc2)c1N (stereo not given) | 0 | 23 | 54* | -3 | -22 | 15
O=C(NN=Cc1ccc(N2CCCCC2)o1)c1ccccc1 | x | x | x | x | 7 | x
O=c1c(CO)cc(CO)cc(CO)c1O | 0 | -8 | -4 | -5 | 1 | -7
CC(=O)c1cccc(NC(=O)C(C)OC(=O)Cc2n[nH]c(=O)c3ccccc23)c1 (stereo not given) | 0 | -2 | 77* | -4 | 2 | -3
COc1cccc(C(=O)Nc2cc(C)c3c(=O)oc4ccccc4c3n2)c1 | 0 | 7 | 90* | -3 | 4 | 20
CCCCN(C)CCCNC(=O)c1cc(-c2cccnc2)nc2ccccc12 | 0 | 5 | 2 | -4 | -1 | -9
CCn1c2ccccc2c2cc(C=Nn3cn[nH]c3=S)ccc21 | x | x | x | x | -3 | x
CCCNC(=O)c1ccc2c(=O)c(O)c(-c3ccc(Cl)c([N+](=O)[O-])c3)[nH]c2c1 | 0 | -9 | 68* | -14 | 0 | 0
O=C(CCCOc1ccc(Cl)cc1Cl)NN=Cc1ccccc1 | x | x | x | x | 3 | x
COc1ccc(C(=O)Nc2ccc(C(=O)Nc3cccnc3)cc2)cc1 | 0 | 11 | -12 | 8 | 4 | 54*
COCc1c(C(=O)NN=Cc2c[nH]c3ccccc23)nnn1-c1nonc1N | x | x | x | x | -27 | x
COc1ccc(C(C)=NNc2nc(-c3ccccc3)cc(=O)[nH]2)cc1 | x | x | x | x | -140 | x
S=C(NCCc1ccccn1)Nc1ccc(Cl)c(Cl)c1 | 0 | -7 | -2 | -5 | 2 | 53*
COc1ccc2[nH]c(=O)c(CN(C3CCCCC3)C(c3nnnn3Cc3ccco3)C(C)C)cc2c1 (stereo not given) | 0 | 88* | 95* | 37* | x | -1
CCOCCCNC(=O)c1ccc2nc(-c3ccc(OC)c(OC)c3)c(-c3ccc(OC)c(OC)c3)nc2c1 | 0 | 17 | 50* | 16 | 1 | 19
O=C1c2ccc3c4c(ccc(c24)C(=O)N1c1cccc(O)c1)C(=O)N(c1cccc(O)c1)C3=O | 4.0* | 10 | -2 | 6 | 5 | 11
Cc1nc(SCC(=O)NCc2ccc(F)cc2)c2c(=O)n(C)c(=O)n(C)c2n1 | 0 | -2 | 53* | -2 | 1 | 10
COc1ccc(-c2cc(N)n(S(=O)(=O)Cc3ccccc3)n2)c(OC)c1 | 0 | 35 | -8 | -2 | 2 | -6
N#Cc1cc([N+](=O)[O-])ccc1Oc1cccc(C=NNC(=O)c2ccc(Cl)cc2)c1 | x | x | x | x | 3 | x
